Results published in ChEMBL document CHEMBL1765003, “Discovery of (1S,2R,3R)-2,3-dimethyl-2-phenyl-1-sulfamidocyclopropanecarboxylates: novel and highly selective aggrecanase inhibitors” (J Med Chem, 2011).

Legend:
[1] = molecular target: T1, A disintegrin and metalloproteinase with thrombospondin motifs 4 (Homo sapiens, UniProt O75173); assay: Inhibition of human recombinant aggrecanase 1 after 150 mins by fluorescence plate reader
T1 sequence (O75173 whole entry): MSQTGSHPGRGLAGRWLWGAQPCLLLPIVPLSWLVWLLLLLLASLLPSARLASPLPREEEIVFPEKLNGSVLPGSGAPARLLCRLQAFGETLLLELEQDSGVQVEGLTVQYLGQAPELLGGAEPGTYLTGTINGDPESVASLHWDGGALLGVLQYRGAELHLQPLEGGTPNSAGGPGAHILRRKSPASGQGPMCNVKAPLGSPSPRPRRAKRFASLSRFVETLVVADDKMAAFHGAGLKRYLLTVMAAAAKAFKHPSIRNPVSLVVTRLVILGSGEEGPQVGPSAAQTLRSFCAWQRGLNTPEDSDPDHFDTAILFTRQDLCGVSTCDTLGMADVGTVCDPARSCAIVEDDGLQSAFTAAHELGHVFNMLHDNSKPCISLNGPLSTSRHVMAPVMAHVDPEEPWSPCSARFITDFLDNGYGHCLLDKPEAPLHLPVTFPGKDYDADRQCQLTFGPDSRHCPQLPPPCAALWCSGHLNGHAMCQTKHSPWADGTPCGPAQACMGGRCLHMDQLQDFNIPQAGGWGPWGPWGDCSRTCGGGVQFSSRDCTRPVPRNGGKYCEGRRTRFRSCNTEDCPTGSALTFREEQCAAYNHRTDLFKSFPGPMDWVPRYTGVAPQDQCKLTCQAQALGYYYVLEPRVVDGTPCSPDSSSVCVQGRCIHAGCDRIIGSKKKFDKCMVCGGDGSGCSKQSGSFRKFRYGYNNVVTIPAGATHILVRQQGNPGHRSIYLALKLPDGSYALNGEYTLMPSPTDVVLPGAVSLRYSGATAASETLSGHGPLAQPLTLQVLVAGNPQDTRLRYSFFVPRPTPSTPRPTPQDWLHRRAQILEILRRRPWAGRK

[2] = molecular target: Matrix metalloproteinase-14 (Homo sapiens, UniProt P50281); assay: Inhibition of human recombinant MMP14 after 60 mins by fluorescence plate reader
Method in brief: (§1)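 Recombinant human enzyme at 20 ng/mL with 10 μM MOCAc-Lys-Pro-Leu-Gly-Leu-A2pr(Dnp)-Ala-Arg-NH₂, in 100 mM Tris-HCl pH 7.5, 150 mM NaCl, 10 mM CaCl₂, 0.05% Brij-35. Enzyme pretreated with inhibitor for 15 min at 25 °C, then substrate added. Fluorescence (ex 325, em 405 nm) read at 60 min. IC50 taken from three points in the linear range; mean of ≥2 determinations.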

[3] = molecular target: Matrix metalloproteinase-9 (Homo sapiens, UniProt P14780); assay: Inhibition of human recombinant MMP9 after 60 mins by fluorescence plate reader
Method in brief: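 rh-MMP-9 at 4 ng/mL with 10 μM MOCAc-Pro-Leu-Gly-Leu-A2pr(Dnp)-Ala-Arg-NH₂, in 100 mM Tris-HCl pH 7.5, 150 mM NaCl, 10 mM CaCl₂, 0.05% Brij-35. Enzyme and inhibitor preincubated for 15 min at 25 °C before substrate. Fluorescence (ex 325/em 405 nm) read at 60 min. IC50 from three linear-range points; ≥2 runs averaged.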

Collagenase 3 = Collagenase 3 (Homo sapiens, UniProt P45452); assay: Inhibition of human recombinant MMP13 after 60 mins by fluorescence plate reader
Method in brief: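 rh-MMP-13 at 40 ng/mL with 5 μM 7-MCA-Pro-CHA-Gly-NVal-His-Ala-DPA, in Tris-HCl pH 7.5/NaCl/CaCl₂/0.05% Brij-35. Pretreatment with inhibitor for 15 min at 25 °C, then substrate started the reaction. Fluorescence (ex 325/em 405 nm) read at 60 min. IC50 from three central linear points, averaged over ≥2 determinations.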

Stromelysin-1 = Stromelysin-1 (Homo sapiens, UniProt P08254); assay: Inhibition of human recombinant MMP3 after 60 mins by fluorescence plate reader
Method in brief: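 rh-MMP-3 at 40 ng/mL with 10 μM MOCAc-Arg-Pro-Lys-Pro-Val-Glu-Nva-Trp-Arg-Lys(Dnp)-NH₂, in Tris-HCl pH 7.5/NaCl/CaCl₂/Brij-35 buffer. Inhibitor preincubated for 15 min at 25 °C. Fluorescence (ex 325/em 405 nm) read at 60 min. IC50 from three central linear points; at least two determinations averaged.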

[4] = Volume of distribution at steady state in Sprague-Dawley rat at 1 mg/kg, iv; format: ADME, organism-based; design: dose 1 mg/kg, route intravenous; conditions: in vivo, read-out: Vdss
Method in brief: (§2)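 Intravenous dose of 1 mg/kg. Blood sampled at 0.50, 1, 2, 4, 8 and 24 h. Plasma obtained by centrifugation at 10 000 rpm for 5 min and kept at −20 °C until analysis.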

Cytochrome P450 2C19 = Cytochrome P450 2C19 (Homo sapiens, UniProt P33261); assay: Inhibition of CYP2C19 at up to 50 uM; format: ADME
Cytochrome P450 3A4 = Cytochrome P450 3A4 (Homo sapiens, UniProt P08684); assay: Inhibition of CYP3A4 at up to 50 uM; format: ADME
Cytochrome P450 2A6 = molecular target: T2, Cytochrome P450 2A6 (Homo sapiens, UniProt P11509); assay: Inhibition of CYP2A6 at up to 50 uM; format: ADME
T2 sequence (P11509 whole entry): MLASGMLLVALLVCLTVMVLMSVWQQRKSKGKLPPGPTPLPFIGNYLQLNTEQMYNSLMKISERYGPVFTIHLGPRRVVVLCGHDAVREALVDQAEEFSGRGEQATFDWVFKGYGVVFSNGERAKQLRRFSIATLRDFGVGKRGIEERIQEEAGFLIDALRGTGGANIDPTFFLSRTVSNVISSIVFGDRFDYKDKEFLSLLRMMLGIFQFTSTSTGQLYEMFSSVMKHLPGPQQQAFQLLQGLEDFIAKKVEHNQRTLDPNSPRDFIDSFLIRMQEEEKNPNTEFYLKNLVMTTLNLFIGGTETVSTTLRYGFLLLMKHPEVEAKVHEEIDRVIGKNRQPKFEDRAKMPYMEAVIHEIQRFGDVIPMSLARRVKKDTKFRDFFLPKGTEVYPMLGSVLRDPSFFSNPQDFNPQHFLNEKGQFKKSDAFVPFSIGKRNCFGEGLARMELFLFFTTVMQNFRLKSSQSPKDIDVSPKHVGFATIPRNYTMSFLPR

[5] = molecular target: Disintegrin and metalloproteinase domain-containing protein 17 (Homo sapiens, UniProt P78536); assay: Inhibition of human recombinant TACE after 60 mins by fluorescence plate reader
Method in brief: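 rh-TACE at 80 ng/mL with 10 μM MCA-Pro-Leu-Ala-Gln-Ala-Val-Dpa-Arg-Ser-Ser-Ser-Arg-NH₂, in 100 mM Tris-HCl pH 7.5, 150 mM NaCl, 10 mM CaCl₂, 0.05% Brij-35. Inhibitor preincubated for 15 min at 25 °C. Fluorescence (ex 325/em 405 nm) read at 60 min. IC50 from three linear-range points; mean of ≥2.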

[6] = AUC in Sprague-Dawley rat at 10 mg/kg, po; format: ADME, organism-based; design: dose 10 mg/kg, route oral; conditions: plasma
Cytochrome P450 2D6 = Cytochrome P450 2D6 (Homo sapiens, UniProt P10635); assay: Inhibition of CYP2D6 at up to 50 uM; format: ADME
Cytochrome P450 2C9 = Cytochrome P450 2C9 (Homo sapiens, UniProt P11712); assay: Inhibition of CYP2C9 at up to 50 uM; format: ADME
Cytochrome P450 1A2 = molecular target: T3, Cytochrome P450 1A2 (Homo sapiens, UniProt P05177); assay: Inhibition of CYP1A2 at up to 50 uM; format: ADME
T3 sequence (P05177 whole entry): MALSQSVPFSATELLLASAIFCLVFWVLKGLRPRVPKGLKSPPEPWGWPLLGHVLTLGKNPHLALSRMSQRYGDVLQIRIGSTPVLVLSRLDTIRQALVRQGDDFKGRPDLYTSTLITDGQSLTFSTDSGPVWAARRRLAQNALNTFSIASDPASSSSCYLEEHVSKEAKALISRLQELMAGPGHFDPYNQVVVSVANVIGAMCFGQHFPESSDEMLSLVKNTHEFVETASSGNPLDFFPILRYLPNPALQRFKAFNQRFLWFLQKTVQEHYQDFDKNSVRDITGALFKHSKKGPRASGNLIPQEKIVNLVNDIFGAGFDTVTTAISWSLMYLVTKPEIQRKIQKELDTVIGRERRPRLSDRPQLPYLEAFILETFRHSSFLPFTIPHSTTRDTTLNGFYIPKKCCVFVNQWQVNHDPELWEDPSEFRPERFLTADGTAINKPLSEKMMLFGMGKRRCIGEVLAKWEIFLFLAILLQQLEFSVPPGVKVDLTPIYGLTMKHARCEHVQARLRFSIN

Interstitial collagenase = molecular target: T4, Interstitial collagenase (Homo sapiens, UniProt P03956); assay: Inhibition of human recombinant MMP1 after 60 mins by fluorescence plate reader; method in brief: as §1
T4 sequence (P03956 whole entry): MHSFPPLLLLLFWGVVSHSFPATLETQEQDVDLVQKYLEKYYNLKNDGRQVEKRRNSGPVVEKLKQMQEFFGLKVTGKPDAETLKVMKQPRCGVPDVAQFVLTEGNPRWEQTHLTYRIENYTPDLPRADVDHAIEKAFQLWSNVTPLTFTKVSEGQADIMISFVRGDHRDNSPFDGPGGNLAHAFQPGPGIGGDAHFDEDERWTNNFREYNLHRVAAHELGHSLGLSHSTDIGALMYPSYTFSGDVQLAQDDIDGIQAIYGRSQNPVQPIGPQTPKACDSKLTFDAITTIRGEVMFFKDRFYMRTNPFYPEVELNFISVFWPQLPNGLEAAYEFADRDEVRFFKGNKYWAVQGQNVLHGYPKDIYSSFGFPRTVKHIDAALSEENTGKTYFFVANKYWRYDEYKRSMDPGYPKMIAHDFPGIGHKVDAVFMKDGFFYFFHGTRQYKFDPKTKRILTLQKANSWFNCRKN

[7] = Clearance in Sprague-Dawley rat at 1 mg/kg, iv; format: ADME, organism-based; design: dose 1 mg/kg, route intravenous; conditions: in vivo; method in brief: as §2
[8] = molecular target: T5, A disintegrin and metalloproteinase with thrombospondin motifs 5 (Homo sapiens, UniProt Q9UNA0); assay: Inhibition of human recombinant aggrecanase 2 after 150 mins by fluorescence plate reader
T5 sequence (Q9UNA0 whole entry): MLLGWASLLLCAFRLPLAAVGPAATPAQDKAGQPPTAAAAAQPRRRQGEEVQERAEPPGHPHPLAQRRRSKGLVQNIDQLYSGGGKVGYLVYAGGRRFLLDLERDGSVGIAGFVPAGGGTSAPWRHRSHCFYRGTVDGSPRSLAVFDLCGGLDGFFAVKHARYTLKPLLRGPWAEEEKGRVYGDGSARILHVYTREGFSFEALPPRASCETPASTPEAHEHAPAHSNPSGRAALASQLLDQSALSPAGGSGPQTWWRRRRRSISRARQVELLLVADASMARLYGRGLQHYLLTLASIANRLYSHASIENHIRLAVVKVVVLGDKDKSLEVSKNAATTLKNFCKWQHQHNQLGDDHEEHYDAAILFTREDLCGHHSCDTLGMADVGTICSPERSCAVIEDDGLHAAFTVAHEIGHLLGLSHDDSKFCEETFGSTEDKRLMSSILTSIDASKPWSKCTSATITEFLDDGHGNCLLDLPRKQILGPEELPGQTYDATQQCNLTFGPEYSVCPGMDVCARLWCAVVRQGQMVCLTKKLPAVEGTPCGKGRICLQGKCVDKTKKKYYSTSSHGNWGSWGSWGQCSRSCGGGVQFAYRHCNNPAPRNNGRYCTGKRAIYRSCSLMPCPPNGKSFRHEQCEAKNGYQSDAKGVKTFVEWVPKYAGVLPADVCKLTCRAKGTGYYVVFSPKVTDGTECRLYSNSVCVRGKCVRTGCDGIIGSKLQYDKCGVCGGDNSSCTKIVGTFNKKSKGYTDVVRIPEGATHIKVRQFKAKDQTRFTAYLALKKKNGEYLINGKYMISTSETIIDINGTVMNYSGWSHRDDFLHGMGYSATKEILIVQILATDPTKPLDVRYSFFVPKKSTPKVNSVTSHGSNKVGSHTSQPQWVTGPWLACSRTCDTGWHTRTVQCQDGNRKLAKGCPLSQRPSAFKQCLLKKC

[9] = Half life in Sprague-Dawley rat at 10 mg/kg, po; format: ADME, organism-based; design: dose 10 mg/kg, route oral; conditions: in vivo
Rattus norvegicus = assay: Oral bioavailability in Sprague-Dawley rat at 10 mg/kg; format: ADME, organism-based; conditions: in vivo
[10] = Cmax in Sprague-Dawley rat at 10 mg/kg, po; format: ADME, organism-based; design: dose 10 mg/kg, route oral; conditions: in vivo

Chain of Cytochrome P450 2D6 (P10635 whole entry): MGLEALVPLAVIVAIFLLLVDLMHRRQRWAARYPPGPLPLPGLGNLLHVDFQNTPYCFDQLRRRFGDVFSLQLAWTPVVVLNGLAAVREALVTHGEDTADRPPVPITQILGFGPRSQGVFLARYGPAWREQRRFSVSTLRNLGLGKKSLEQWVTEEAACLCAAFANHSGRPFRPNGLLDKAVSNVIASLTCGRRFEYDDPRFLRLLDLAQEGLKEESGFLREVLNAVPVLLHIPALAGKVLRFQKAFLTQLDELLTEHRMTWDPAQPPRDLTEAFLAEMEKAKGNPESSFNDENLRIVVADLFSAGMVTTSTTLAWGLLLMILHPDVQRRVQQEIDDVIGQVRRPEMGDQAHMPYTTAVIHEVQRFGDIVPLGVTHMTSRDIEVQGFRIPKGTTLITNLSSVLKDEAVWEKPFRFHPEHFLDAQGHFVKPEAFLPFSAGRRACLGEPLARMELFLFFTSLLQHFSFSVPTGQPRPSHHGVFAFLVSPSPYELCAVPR
Chain of Cytochrome P450 2C19 (P33261 whole entry): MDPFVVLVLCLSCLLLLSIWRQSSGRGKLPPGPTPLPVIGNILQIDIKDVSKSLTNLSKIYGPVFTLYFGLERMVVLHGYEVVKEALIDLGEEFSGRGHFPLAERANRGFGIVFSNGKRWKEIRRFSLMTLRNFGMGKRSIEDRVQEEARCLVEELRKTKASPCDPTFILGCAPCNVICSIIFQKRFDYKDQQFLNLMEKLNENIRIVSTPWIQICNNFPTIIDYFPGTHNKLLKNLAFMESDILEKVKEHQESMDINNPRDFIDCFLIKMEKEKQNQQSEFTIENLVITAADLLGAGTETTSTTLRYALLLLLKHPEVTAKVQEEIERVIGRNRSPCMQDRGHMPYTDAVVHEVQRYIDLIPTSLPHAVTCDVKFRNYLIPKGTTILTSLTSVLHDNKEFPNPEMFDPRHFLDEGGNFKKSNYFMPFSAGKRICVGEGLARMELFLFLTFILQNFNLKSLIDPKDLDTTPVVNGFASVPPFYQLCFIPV
Chain of Stromelysin-1 (P08254 whole entry): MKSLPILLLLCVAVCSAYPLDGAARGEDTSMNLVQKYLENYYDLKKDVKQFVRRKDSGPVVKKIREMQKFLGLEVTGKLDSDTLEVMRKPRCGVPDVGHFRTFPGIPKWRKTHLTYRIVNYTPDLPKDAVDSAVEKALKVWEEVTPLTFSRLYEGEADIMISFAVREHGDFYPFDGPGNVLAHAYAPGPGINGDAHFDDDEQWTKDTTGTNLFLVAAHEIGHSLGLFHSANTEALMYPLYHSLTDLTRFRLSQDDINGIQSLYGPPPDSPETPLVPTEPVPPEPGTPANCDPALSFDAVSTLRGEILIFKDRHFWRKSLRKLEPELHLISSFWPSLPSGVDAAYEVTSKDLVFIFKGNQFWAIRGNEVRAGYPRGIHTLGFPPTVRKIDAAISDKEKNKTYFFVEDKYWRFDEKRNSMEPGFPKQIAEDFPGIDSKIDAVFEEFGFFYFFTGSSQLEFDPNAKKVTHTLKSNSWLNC
Chain of Disintegrin and metalloproteinase domain-containing protein 17 (P78536 whole entry, the tested form may be a part): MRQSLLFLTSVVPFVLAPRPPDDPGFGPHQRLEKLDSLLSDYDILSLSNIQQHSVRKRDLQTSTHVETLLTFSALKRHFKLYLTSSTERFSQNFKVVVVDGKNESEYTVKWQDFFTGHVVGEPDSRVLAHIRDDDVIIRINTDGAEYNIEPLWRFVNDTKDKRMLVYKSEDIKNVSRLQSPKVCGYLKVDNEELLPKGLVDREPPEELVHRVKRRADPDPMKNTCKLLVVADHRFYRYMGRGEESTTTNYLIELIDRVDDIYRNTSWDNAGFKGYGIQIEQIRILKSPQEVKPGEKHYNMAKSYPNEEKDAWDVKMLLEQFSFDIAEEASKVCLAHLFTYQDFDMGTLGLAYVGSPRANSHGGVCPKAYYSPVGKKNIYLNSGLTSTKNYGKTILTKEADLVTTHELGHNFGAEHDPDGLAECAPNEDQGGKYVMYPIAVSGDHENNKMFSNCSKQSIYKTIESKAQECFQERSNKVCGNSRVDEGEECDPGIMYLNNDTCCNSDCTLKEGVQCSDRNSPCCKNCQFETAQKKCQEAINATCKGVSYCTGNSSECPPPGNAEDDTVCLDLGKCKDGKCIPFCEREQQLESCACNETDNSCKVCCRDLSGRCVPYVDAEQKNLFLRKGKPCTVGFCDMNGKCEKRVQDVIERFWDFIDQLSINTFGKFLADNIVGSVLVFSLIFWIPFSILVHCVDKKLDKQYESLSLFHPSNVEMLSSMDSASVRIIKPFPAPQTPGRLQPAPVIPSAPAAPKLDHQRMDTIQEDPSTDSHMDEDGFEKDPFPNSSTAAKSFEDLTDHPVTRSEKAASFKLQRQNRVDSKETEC
Chain of Cytochrome P450 3A4 (P08684 whole entry): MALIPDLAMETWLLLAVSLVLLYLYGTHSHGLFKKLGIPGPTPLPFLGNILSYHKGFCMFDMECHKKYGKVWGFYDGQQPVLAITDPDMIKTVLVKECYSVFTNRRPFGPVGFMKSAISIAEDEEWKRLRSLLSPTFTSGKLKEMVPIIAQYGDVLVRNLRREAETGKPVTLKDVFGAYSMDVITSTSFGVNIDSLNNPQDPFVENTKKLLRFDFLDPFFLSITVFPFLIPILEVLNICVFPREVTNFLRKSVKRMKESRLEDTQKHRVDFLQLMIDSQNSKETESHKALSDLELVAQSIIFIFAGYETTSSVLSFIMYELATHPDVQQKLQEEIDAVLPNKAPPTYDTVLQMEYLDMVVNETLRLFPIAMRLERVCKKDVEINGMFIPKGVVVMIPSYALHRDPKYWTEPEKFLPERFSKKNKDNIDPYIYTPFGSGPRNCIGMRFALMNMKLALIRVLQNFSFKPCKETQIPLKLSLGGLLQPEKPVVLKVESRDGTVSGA
Chain of Matrix metalloproteinase-9 (P14780 whole entry): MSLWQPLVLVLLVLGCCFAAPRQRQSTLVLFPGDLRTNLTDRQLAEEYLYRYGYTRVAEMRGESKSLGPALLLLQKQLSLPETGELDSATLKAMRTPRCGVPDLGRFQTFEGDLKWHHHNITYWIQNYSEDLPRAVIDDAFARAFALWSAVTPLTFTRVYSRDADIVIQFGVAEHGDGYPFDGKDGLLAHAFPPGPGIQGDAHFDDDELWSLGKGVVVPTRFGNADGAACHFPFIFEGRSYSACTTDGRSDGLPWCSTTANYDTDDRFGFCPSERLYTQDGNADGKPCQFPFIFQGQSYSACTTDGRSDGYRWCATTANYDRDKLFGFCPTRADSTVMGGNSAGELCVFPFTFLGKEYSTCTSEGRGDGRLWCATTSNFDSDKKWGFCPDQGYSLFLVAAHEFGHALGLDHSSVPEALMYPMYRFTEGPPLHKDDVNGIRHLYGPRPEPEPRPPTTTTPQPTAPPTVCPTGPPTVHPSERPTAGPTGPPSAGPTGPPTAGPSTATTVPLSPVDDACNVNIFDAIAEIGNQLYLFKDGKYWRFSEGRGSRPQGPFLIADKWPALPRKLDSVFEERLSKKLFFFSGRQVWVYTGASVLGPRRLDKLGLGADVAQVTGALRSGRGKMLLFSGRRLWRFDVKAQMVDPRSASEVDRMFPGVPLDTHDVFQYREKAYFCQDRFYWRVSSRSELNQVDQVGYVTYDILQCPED
Chain of Cytochrome P450 2C9 (P11712 whole entry): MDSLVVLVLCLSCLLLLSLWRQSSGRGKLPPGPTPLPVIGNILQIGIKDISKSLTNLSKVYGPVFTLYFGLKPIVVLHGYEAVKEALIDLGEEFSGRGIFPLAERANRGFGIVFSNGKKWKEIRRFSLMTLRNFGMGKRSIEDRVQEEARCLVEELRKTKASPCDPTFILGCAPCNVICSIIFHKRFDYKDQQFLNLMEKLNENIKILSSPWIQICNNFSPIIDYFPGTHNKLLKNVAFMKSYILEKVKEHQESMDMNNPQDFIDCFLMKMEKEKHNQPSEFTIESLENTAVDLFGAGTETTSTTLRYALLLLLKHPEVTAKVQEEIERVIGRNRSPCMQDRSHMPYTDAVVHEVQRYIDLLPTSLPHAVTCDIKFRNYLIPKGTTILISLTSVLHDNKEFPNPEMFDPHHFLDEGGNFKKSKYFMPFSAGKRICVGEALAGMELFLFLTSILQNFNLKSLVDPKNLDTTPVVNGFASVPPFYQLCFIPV

IC50 [1] [nM]	IC50 [2] [nM]	IC50 [3] [nM]	IC50 (Collagenase 3) [nM]	IC50 (Stromelysin-1) [nM]	Vd [4] [L/kg]	inhibition (INH) (Cytochrome P450 2C19)	inhibition (INH) (Cytochrome P450 3A4)	inhibition (INH) (Cytochrome P450 2A6)	IC50 [5] [nM]	AUC [6] [µM·h]	inhibition (INH) (Cytochrome P450 2D6)	inhibition (INH) (Cytochrome P450 2C9)	inhibition (INH) (Cytochrome P450 1A2)	IC50 (Interstitial collagenase) [nM]	clearance [7] [mL/min/kg]	IC50 [8] [nM]	half-life [9] [h]	F (Rattus norvegicus) [%]	Cmax [10] [µM]	SMILES
4	3.9	58	3.4	68	–	–	–	–	–	–	–	–	–	–	–	–	–	–	–	C[C@@H]1[C@H](c2ccccc2)[C@]1(NS(=O)(=O)c1ccc(-n2cc(Cl)cn2)s1)C(=O)O
–	> 10000	–	–	–	0.7	Not Active	Not Active	Not Active	> 10000	76.9	Not Active	Not Active	Not Active	> 10000	10	14	2	196	17.4	C[C@@H]1[C@](C)(c2ccccc2)[C@]1(NS(=O)(=O)N1CCn2c(nc3cc(F)ccc32)C1)C(=O)O
